Laboratory results from article PMC9426946 (Biochimica et biophysica acta. Proteins and proteomics, 2022).

B1: β-casein: bovine β-casein, protein substrate (protein, UniProt P02666 16-224, looked up)
Beta-casein: RELEELNVPGEIVESLSSSEESITRINKKIEKFQSEEQQQTEDELQDKIHPFAQTQSLVYPFPGPIPNSLPQNIPPLTQTPVVVPPFLQPEVMGVSKVKEAMAPKHKEMPFPKYPVEPFTESQSLTLTDVENLHLPLPLLQSWMHQPHQPLPPTVMFPPQSVLSLSQSKVLPVPQKAVPYPQRDMPIQAFLLYQEPVLGPVRGPFPIIV

Tests used:
human CTRB2 = conditions: read-out: KD on human CTRB2; prior observations; cited from earlier work
CTRB1 = CTRB1 (Homo sapiens, UniProt P17538, Y164H); test: Michaelis-Menten kinetics on p-nitroanilide peptide substrates; assay type: biochemical; conditions: for kcat/KM, CTRB1 / Km: 0.1 M Tris-HCl pH 8.0, 1 mM CaCl2, 0.05% Tween-20; for Km: read-out: KM, CTRB1, average of two independent measurements
Sequence of CTRB1 (P17538 19-263 Y164H): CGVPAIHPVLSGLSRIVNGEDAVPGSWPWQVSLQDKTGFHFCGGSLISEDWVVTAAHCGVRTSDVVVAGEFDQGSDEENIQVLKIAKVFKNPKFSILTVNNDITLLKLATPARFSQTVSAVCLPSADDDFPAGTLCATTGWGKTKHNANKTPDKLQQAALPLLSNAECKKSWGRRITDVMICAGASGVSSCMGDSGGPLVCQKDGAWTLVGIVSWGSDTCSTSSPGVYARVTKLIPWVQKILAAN
Procedure, shortened: (§1)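 Suc- and H-Ala-Ala-Pro-Phe-pNA were used at 8–1050 µM, from DMSO stocks calibrated by complete chymotryptic hydrolysis. Reactions were started by adding enzyme to 1 or 5 nM final. p-Nitroaniline release was followed at 410 nm for 3–5 min (ε 8,800 M-1cm-1), with rates taken from linear portions. KM and Vmax came from hyperbolic fits, averaging two independent measurements. Human enzymes were recombinant Y164H forms, ecotin-titrated.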

CTRB2 [1] = molecular target: T1, CTRB2 (Homo sapiens, UniProt Q6GPI1, Y164H); test: as above; assay type: biochemical; conditions: for kcat/KM, CTRB2 / kcat, CTRB2 / Km: 0.1 M Tris-HCl pH 8.0, 1 mM CaCl2, 0.05% Tween-20; for kcat, CTRB2 / Km: average of two independent measurements; for Km: read-out: KM, CTRB2
T1 sequence (Q6GPI1 19-263 Y164H): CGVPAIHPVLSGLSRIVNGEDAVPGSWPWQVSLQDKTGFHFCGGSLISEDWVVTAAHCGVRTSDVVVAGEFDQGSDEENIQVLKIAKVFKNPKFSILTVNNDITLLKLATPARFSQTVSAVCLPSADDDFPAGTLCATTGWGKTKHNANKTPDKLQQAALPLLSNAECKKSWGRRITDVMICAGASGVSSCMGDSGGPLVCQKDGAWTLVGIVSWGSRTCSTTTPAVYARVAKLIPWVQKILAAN
Procedure, shortened: as §1

bCTRA = bCTRA (Bos taurus, UniProt P00766); test: as above; assay type: biochemical, bovine; conditions: for kcat/KM, bCTRA / kcat, bCTRA / Km: 0.1 M Tris-HCl pH 8.0, 1 mM CaCl2, 0.05% Tween-20; for kcat, bCTRA / Km: average of two independent measurements; for Km: read-out: KM, bCTRA
Procedure, shortened: as §1

CTRB1 D236R = CTRB1 D236R (Homo sapiens, UniProt P17538, D236R/Y164H); test: as above; assay type: biochemical; conditions: for kcat/KM, CTRB1 D236R / kcat, CTRB1 D236R / Km: 0.1 M Tris-HCl pH 8.0, 1 mM CaCl2, 0.05% Tween-20; for kcat, CTRB1 D236R / Km: average of two independent measurements; for Km: read-out: KM, CTRB1 D236R
Sequence of CTRB1 D236R (P17538 19-263 Y164H/D236R): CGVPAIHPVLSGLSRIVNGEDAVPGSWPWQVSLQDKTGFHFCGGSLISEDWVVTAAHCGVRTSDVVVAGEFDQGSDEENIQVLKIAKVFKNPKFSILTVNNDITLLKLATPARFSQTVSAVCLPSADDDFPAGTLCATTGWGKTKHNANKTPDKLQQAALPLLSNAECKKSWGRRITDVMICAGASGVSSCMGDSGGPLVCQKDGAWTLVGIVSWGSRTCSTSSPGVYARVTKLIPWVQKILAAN
Procedure, shortened: as §1

CTRB1 S242T = CTRB1 S242T (Homo sapiens, UniProt P17538, S242T/Y164H); test: as above; assay type: biochemical; conditions: 0.1 M Tris-HCl pH 8.0, 1 mM CaCl2, 0.05% Tween-20; for kcat, CTRB1 S242T / Km: average of two independent measurements; for Km: read-out: KM, CTRB1 S242T
Sequence of CTRB1 S242T (P17538 19-263 Y164H/S242T): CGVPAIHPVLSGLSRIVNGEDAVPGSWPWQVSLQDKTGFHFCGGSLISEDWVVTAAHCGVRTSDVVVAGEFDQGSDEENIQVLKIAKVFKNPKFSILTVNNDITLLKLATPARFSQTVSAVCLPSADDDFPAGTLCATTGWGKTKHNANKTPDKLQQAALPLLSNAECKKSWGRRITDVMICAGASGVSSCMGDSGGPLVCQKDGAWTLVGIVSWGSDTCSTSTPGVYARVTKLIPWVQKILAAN
Procedure, shortened: as §1

[2] = molecular target: chymotrypsin B1 (Homo sapiens) (UniProt P17538); conditions: cited from earlier work
Sequence of chymotrypsin B1 (Homo sapiens) (P17538 34-164, chain 2 of 2): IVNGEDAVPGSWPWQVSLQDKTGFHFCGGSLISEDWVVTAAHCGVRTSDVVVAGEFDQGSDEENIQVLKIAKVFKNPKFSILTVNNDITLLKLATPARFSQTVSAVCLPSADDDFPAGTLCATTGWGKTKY
Sequence of chymotrypsin B1 (Homo sapiens) (P17538 167-263, chain 3 of 2): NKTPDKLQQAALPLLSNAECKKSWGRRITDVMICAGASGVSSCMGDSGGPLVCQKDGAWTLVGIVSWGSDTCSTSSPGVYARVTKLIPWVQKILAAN

CTRB2 [3] = molecular target: T1, CTRB2; test: Casein digestion by chymotrypsins; assay type: biochemical; conditions: 0.2 mg/mL β-casein, 5 nM enzyme, 0.1 M Tris-HCl pH 8.0, 1 mM CaCl2, 37°C; SDS-PAGE densitometry, two experiments
[4] = relative to Suc-Ala-Ala-Pro-Phe-p-nitroanilide

Molecule | kcat/KM, CTRB1 (CTRB1) | Km (CTRB1) | kcat/KM, CTRB2 (CTRB2 [1]) | kcat, CTRB2 (CTRB2 [1]) | Km (CTRB2 [1]) | kcat/KM, bCTRA (bCTRA) | kcat, bCTRA (bCTRA) | Km (bCTRA) | kcat/KM, CTRB1 D236R (CTRB1 D236R) | kcat, CTRB1 D236R (CTRB1 D236R) | Km (CTRB1 D236R) | kcat/KM, CTRB1 S242T (CTRB1 S242T) | kcat, CTRB1 S242T (CTRB1 S242T) | Km (CTRB1 S242T) | other results
Schistocerca gregaria proteinase inhibitor 2 [wild-type SGPI-2] | – | – | – | – | – | – | – | – | – | – | – | – | – | – | Kd (human CTRB2): 0.16 nM
Suc-Ala-Ala-Pro-Phe-p-nitroanilide [Suc-AAPF-pNA] | 160000 M⁻¹ s⁻¹ | 219 µM | 1.3e+06 M⁻¹ s⁻¹ | 26.1 s⁻¹ | 20.4 µM | 790000 M⁻¹ s⁻¹ | 36.9 s⁻¹ | 46.6 µM | 2e+06 M⁻¹ s⁻¹ | 36.0 s⁻¹ | 17.9 µM | 180000 M⁻¹ s⁻¹ | 38.4 s⁻¹ | 220 µM | kcat/KM of CTRB2 relative to CTRB1 (CTRB2 [1]; more efficient than CTRB1): 8.1 fold; kcat/KM of bCTRA relative to CTRB1 (bCTRA; more efficient than CTRB1): 5 fold; kcat/KM of CTRB1 D236R relative to CTRB1 (CTRB1 D236R; more efficient than CTRB1): 12.5 fold
SGPI-2 (from UniProt O46162) | – | – | – | – | – | – | – | – | – | – | – | – | – | – | Kd [2]: 1.1 nM
H-Ala-Ala-Pro-Phe-p-nitroanilide [H-AAPF-pNA] | 40000 M⁻¹ s⁻¹ | 575 µM | 36000 M⁻¹ s⁻¹ | 10.9 s⁻¹ | 304 µM | 55000 M⁻¹ s⁻¹ | 20.3 s⁻¹ | 371 µM | 45000 M⁻¹ s⁻¹ | 9.64 s⁻¹ | 214 µM | 39000 M⁻¹ s⁻¹ | 21.3 s⁻¹ | 550 µM | reduction in kcat/KM on removal of the Suc group, CTRB1 (CTRB1; [4]): 4 fold; reduction in kcat/KM on removal of the Suc group, CTRB2 (CTRB2 [1]; [4]): 36 fold
B1 | – | – | – | – | – | – | – | – | – | – | – | – | – | – | digestion activity of CTRB2 relative to CTRB1 (CTRB2 [3]): 2.3 fold
